In ChEMBL document CHEMBL2424572 (J Med Chem, 2013):

Legend:
[1] = target: Collagenase 3 (Homo sapiens, UniProt P45452); assay: Inhibition of MMP-13 (unknown origin) using 7-methoxycoumarin-4-yl)acetyl-Pro-Leu-Gly-Leu-(3-(2,4-dinitrophenyl)-L-2,3-diamino-propionyl)Ala-Arg-NH2 as substrate preincubated for 30 mins followed by substrate addition by fluorescence assay
Outline: (§1)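 Activated MMP (2 nM) preincubated with inhibitor (10 pM to 1 mM) in 50 mM Tris-HCl pH 7.5, 0.2 M NaCl, 5 mM CaCl2, 20 μM ZnSO4, 0.05% Brij 35, 37 °C for 30 min.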

[2] = target: 72 kDa type IV collagenase (Homo sapiens, UniProt P08253); assay: Inhibition of MMP-2 (unknown origin) using 7-methoxycoumarin-4-yl)acetyl-Pro-Leu-Gly-Leu-(3-(2,4-dinitrophenyl)-L-2,3-diamino-propionyl)Ala-Arg-NH2 as substrate preincubated for 30 mins followed by substrate addition by fluorescence assay; outline: as §1
Chain of 72 kDa type IV collagenase (P08253 whole entry): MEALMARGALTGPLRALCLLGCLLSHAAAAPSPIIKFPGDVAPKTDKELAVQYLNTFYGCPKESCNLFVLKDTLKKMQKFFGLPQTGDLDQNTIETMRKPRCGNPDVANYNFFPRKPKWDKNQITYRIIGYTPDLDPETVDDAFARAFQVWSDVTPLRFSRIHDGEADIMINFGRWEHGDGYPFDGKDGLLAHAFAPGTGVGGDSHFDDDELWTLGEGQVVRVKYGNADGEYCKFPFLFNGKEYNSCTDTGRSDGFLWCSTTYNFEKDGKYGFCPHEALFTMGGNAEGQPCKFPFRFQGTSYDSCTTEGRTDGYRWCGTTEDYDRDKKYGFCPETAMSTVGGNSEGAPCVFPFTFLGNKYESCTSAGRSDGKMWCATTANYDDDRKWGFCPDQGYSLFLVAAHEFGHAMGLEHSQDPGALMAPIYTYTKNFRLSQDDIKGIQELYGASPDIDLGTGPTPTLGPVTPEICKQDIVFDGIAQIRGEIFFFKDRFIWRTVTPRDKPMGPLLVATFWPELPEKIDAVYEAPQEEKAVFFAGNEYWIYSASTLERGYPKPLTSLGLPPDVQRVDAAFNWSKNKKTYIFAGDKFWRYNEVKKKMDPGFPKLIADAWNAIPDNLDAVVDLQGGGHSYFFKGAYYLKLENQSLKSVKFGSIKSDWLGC

[3] = target: Neutrophil collagenase (Homo sapiens, UniProt P22894); assay: Inhibition of MMP-8 (unknown origin) using 7-methoxycoumarin-4-yl)acetyl-Pro-Leu-Gly-Leu-(3-(2,4-dinitrophenyl)-L-2,3-diamino-propionyl)Ala-Arg-NH2 as substrate preincubated for 30 mins followed by substrate addition by fluorescence assay; outline: as §1
Chain of Neutrophil collagenase (P22894 whole entry): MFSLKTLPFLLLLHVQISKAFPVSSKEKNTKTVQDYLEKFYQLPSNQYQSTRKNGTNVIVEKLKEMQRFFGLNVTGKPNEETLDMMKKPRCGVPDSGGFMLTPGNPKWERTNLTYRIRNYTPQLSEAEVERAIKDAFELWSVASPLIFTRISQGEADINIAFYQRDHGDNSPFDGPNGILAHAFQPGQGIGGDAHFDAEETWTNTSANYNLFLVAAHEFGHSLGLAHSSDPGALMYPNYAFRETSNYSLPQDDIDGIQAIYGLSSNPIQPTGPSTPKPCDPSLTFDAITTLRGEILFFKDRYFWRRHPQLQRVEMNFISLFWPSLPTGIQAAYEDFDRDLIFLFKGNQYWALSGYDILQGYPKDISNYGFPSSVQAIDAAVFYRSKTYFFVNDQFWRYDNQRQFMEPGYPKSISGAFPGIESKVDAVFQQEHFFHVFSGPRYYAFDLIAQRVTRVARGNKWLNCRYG

[4] = target: Matrix metalloproteinase-9 (Homo sapiens, UniProt P14780); assay: Inhibition of MMP-9 (unknown origin) using 7-methoxycoumarin-4-yl)acetyl-Pro-Leu-Gly-Leu-(3-(2,4-dinitrophenyl)-L-2,3-diamino-propionyl)Ala-Arg-NH2 as substrate preincubated for 30 mins followed by substrate addition by fluorescence assay; outline: as §1
Chain of Matrix metalloproteinase-9 (P14780 whole entry): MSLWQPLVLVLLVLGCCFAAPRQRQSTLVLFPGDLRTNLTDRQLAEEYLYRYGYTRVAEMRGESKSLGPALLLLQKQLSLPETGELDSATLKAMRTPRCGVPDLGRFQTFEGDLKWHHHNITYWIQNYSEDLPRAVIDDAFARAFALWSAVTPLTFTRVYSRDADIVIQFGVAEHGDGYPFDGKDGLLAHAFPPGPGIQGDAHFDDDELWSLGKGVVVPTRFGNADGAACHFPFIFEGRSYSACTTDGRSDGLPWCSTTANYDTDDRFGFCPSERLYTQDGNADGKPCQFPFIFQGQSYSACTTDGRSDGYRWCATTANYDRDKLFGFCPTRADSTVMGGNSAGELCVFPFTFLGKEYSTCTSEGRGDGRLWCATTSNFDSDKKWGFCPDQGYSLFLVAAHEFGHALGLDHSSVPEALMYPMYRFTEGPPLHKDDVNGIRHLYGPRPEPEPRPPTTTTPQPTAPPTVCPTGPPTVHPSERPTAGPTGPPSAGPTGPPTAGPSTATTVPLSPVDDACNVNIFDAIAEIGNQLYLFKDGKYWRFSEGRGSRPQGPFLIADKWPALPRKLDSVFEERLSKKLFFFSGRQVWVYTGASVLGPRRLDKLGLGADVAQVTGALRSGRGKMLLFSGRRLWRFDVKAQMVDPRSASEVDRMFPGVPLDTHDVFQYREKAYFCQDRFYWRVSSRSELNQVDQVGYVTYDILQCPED

[5] = tested on: Mus musculus; assay: Biodistribution in wild type CD1 mouse gall bladder assessed as metabolite 5 at 11.1 MBq, iv measured at 30 mins by gamma counting-based HPLC analysis; type: ADME, organism-based; settings: in vivo, 0.5 h
Outline: (§2)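 About 11.1 MBq injected by tail vein (≤200 μL) into three mice, killed 30 min p.i. Tissues weighed and homogenized in 1% SDS/PBS, extracted with acetonitrile/acetic acid, frozen on dry ice, thawed, centrifuged 13000 rpm 8 min. Supernatants gamma-counted against a dose aliquot for %ID/g, then radio-HPLC on C18 (acetonitrile/water, 0.05% TFA).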

[6] = tested on: Mus musculus; assay: Biodistribution in wild type CD1 mouse small intestine assessed as metabolite 5 at 11.1 MBq, iv measured at 30 mins by gamma counting-based HPLC analysis; type: ADME, organism-based; settings: in vivo, 0.5 h; outline: as §2
[7] = tested on: Mus musculus; assay: Biodistribution in wild type CD1 mouse gall bladder assessed as metabolite 4 at 11.1 MBq, iv measured at 30 mins by gamma counting-based HPLC analysis; type: ADME, organism-based; settings: in vivo, 0.5 h; outline: as §2
[8] = tested on: Mus musculus; assay: Biodistribution in wild type CD1 mouse small intestine assessed as metabolite 3 at 11.1 MBq, iv measured at 30 mins by gamma counting-based HPLC analysis; type: ADME, organism-based; settings: in vivo, 0.5 h; outline: as §2
[9] = tested on: Kidney; assay: Biodistribution in wild type CD1 mouse kidney assessed as metabolite 3 at 11.1 MBq, iv measured at 30 mins by gamma counting-based HPLC analysis; type: ADME, organism-based; settings: in vivo, 0.5 h; outline: as §2
[10] = tested on: Mus musculus; assay: Biodistribution in wild type CD1 mouse gall bladder assessed as metabolite 2 at 11.1 MBq, iv measured at 30 mins by gamma counting-based HPLC analysis; type: ADME, organism-based; settings: in vivo, 0.5 h; outline: as §2
[11] = tested on: Mus musculus; assay: Biodistribution in wild type CD1 mouse gall bladder assessed as metabolite 1 at 11.1 MBq, iv measured at 30 mins by gamma counting-based HPLC analysis; type: ADME, organism-based; settings: in vivo, 0.5 h; outline: as §2
[12] = tested on: Mus musculus; assay: Biodistribution in wild type CD1 mouse small intestine assessed as metabolite 1 at 11.1 MBq, iv measured at 30 mins by gamma counting-based HPLC analysis; type: ADME, organism-based; settings: in vivo, 0.5 h; outline: as §2
[13] = tested on: Muscle tissue; assay: Biodistribution in […] mouse muscle at 250 kBq/g, iv after 90 to 120 mins by PET analysis; type: ADME, organism-based; settings: in vivo
Outline: (§3)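 Tracer dosed at 250 kBq/g body weight as a tail-vein bolus (100 μL, flushed with 100 μL saline) into C57/Bl6 mice, then PET scanning on a submillimeter-resolution small-animal scanner. Time-activity curves were drawn for regions of interest as %ID; images cover frames up to 90−120 min p.i.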

[14] = tested on: Lung; assay: Biodistribution in […] mouse lung at 250 kBq/g, iv after 90 to 120 mins by PET analysis; type: ADME, organism-based; settings: in vivo; outline: as §3
[15] = tested on: Mus musculus; assay: Biodistribution in […] mouse myocardium at 250 kBq/g, iv after 90 to 120 mins by PET analysis; type: ADME, organism-based; settings: in vivo; outline: as §3
[16] = tested on: Brain; assay: Biodistribution in […] mouse brain at 250 kBq/g, iv after 90 to 120 mins by PET analysis; type: ADME, organism-based; settings: in vivo; outline: as §3
[17] = tested on: Serum; assay: Metabolic stability in mouse serum at 5 MBq after 30 to 120 mins by radio-HPLC analysis; type: ADME, cell-free
Outline: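 PBS-formulated radioligand (20 μL, 5 MBq) added to 200 μL mouse serum at 37 °C. 20 μL samples taken at 10−120 min, quenched in MeOH/CH2Cl2 1:1 and centrifuged 2 min. Organic layer analysed by radio-HPLC, isocratic 35% CH3CN/water (0.1% TFA) for 13 min, then gradient.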

[18] = 1-octanol-PBS buffer partition coefficient, log D of the compound at 20 kBq after 1 min by gamma counting analysis; type: physicochemical

Compound	IC50 [1]	IC50 [2]	IC50 [3]	IC50 [4]	further results
COc1ccc(S(=O)(=O)N(CCn2cc(CN(C)S(=O)(=O)c3ccc(F)cc3)nn2)[C@@H](C(=O)NO)C(C)C)cc1	1 nM	3 nM	1 nM	3 nM	
Cc1ccc(S(=O)(=O)N(CCN=[N+]=[N-])[C@@H](C(=O)NO)C(C)C)cc1	1 nM	4 nM	1 nM	4 nM	
Cc1ccc(S(=O)(=O)N(CCn2cc(CCCF)nn2)[C@@H](C(=O)NO)C(C)C)cc1	0.3 nM	2 nM	0.9 nM	3 nM	
Cc1ccc(S(=O)(=O)N(CCn2cc(CCCCOc3cccnc3F)nn2)[C@@H](C(=O)NO)C(C)C)cc1	3 nM	3 nM	4 nM	6 nM	
CC(C)[C@H](C(=O)NO)N(CCN=[N+]=[N-])S(=O)(=O)c1ccc(OCCF)cc1	1 nM	4 nM	1 nM	4 nM	
CC(C)[C@H](C(=O)NO)N(CCn1cc(CCCCOc2cccnc2F)nn1)S(=O)(=O)c1ccc(OCCF)cc1	0.07 nM	0.4 nM	0.05 nM	0.8 nM	
CC(C)[C@H](C(=O)NO)N(CCn1cc(CNS(=O)(=O)c2ccc(F)cc2)nn1)S(=O)(=O)c1ccc(OCCF)cc1	0.1 nM	4 nM	0.7 nM	3 nM	
CC(C)[C@H](C(=O)NO)N(CCn1cc(CN(C)S(=O)(=O)c2ccc(F)cc2)nn1)S(=O)(=O)c1ccc(OCCF)cc1	1 nM	9 nM	5 nM	11 nM	
COc1ccc(S(=O)(=O)N(CCn2cc(CCC[18F])nn2)[C@@H](C(=O)NO)C(C)C)cc1					Drug uptake [5]: 3.55 % ID/g; Drug uptake [6]: 2.47 % ID/g; Drug uptake [7]: 15.97 % ID/g; Drug uptake [8]: 30.27 % ID/g; Drug uptake [9]: 0.67 % ID/g; Drug uptake [10]: 7.1 % ID/g; Drug uptake [11]: 6.21 % ID/g; Drug uptake [12]: 4.32 % ID/g; Drug uptake [13]: Not Active; Drug uptake [14]: Not Active; Drug uptake [15]: Not Active; Drug uptake [16]: Not Active; Stability [17]: Stable; logD at 1 min [18]: 1.25
COc1ccc(S(=O)(=O)N(CCN=[N+]=[N-])[C@@H](C(=O)NO)C(C)C)cc1	9 nM	0.9 nM	2 nM	6 nM	
COc1ccc(S(=O)(=O)N(CCn2cc(CCCF)nn2)[C@@H](C(=O)NO)C(C)C)cc1	0.05 nM	0.7 nM	0.4 nM	0.07 nM	
COc1ccc(S(=O)(=O)N(CCn2cc(CCCCOc3cccnc3F)nn2)[C@@H](C(=O)NO)C(C)C)cc1	0.04 nM	0.9 nM	0.5 nM	0.3 nM	
COc1ccc(S(=O)(=O)N(CCn2cc(CNS(=O)(=O)c3ccc(F)cc3)nn2)[C@@H](C(=O)NO)C(C)C)cc1	0.09 nM	5 nM	0.2 nM	0.6 nM	

Second part, led by results:

IC50 [1]	IC50 [2]	IC50 [3]	IC50 [4]	Compound	further results
0.1 nM	3 nM	2 nM	0.4 nM	Cc1ccc(S(=O)(=O)N(CCn2cc(COCCOCCOCCOCCOCCF)nn2)[C@@H](C(=O)NO)C(C)C)cc1	
0.07 nM	2 nM	0.4 nM	2 nM	CC(C)[C@H](C(=O)NO)N(CCn1cc(CCCF)nn1)S(=O)(=O)c1ccc(OCCF)cc1	
7 nM	5 nM	35 nM	10 nM	CC(C)[C@H](C(=O)NO)N(CCn1cc(COCCOCCOCCOCCOCCF)nn1)S(=O)(=O)c1ccc(OCCF)cc1	
0.7 nM	2 nM	2 nM	7 nM	CC(C)[C@H](C(=O)NO)N(Cc1cn(CCF)nn1)S(=O)(=O)c1ccc(OCCF)cc1	
0.6 nM	2 nM	0.2 nM	0.2 nM	CC(C)[C@H](C(=O)NO)N(Cc1cn(CCOCCOCCOCCF)nn1)S(=O)(=O)c1ccc(OCCF)cc1	
0.3 nM	0.5 nM	0.3 nM	0.2 nM	CC(C)[C@H](C(=O)NO)N(Cc1cn(CCOCCOCCOCCOc2cccnc2F)nn1)S(=O)(=O)c1ccc(OCCF)cc1	
6 nM	4 nM	1 nM	2 nM	COc1ccc(S(=O)(=O)N(CCn2cc(COCCOCCOCCOCCOCCF)nn2)[C@@H](C(=O)NO)C(C)C)cc1	
